According to publication PMC5330449 (ACS sustainable chemistry & engineering, 2015):
Converted amounts (≈) assume the structure as drawn. Read-outs that look alike come from different tables or passages of the source. Marks after values point to notes of the source that are not given here. Values belong to the compound of their own block, whether it stands above or below them.

Columns and labels:
[1] = system: Raw 264.7 macrophages stimulated with LPS; experiment: Inhibition of LPS-induced NO production in macrophages; type: cell-based, mouse; conditions: 100 μM and 50 μM, pre-treated 1 hour, LPS 1 μg.mL^-1
Raw 264.7 cells = experiment: Cytotoxicity, resazurin metabolic conversion, Raw 264.7; type: cell-based, mouse; conditions: for EC50: read-out: EC50, 50% decrease in cell viability
Summary of the method: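 Mouse Raw 264.7 macrophages were kept in IMDM with 10% non-inactivated FBS and penicillin/streptomycin at 37 °C, 5% CO2. After 24 h attachment, cells received test compound at 1–5000 µM in full medium for 24 h. Resazurin (10% v/v) was added for the last 1 h, and resorufin absorbance was read at 570/600 nm relative to untreated cells. EC50 was fitted by non-linear least squares to a logistic model, from three independent experiments in triplicate.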

[2] = Thermogravimetric analysis; type: physicochemical; conditions: TGA onset, nitrogen atmosphere, 10 °C.min^-1
[3] = Water solubility from saturated aqueous solution, UV quantification; type: physicochemical; conditions: pure water, 25 °C; for solubility at 72 h: water, thermodynamic from solid
HaCaT cells = experiment: Cytotoxicity, resazurin metabolic conversion, HaCaT; type: cell-based, human
Summary of the method: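 HaCaT keratinocytes were grown in high-glucose DMEM with 4 mM glutamine, 10% heat-inactivated FBS and penicillin/streptomycin at 37 °C under 5% CO2. After 24 h attachment in 96-well plates, cells were exposed for 24 h to test compound (1–5000 µM) in full medium. Resazurin (10% v/v) was present for the final 2 h. Absorbance was read at 570/600 nm and normalised to untreated cells. EC50 came from a logistic least-squares fit of three independent experiments run in triplicate.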

[4] = 25 °C; ref Queimada et al. 39; cited from earlier work
[5] = DPPH radical scavenging assay; conditions: for DPPH scavenging IC50: tested up to 1 mg.mL^-1, IC50 impossible to determine; for DPPH radical scavenging (antioxidant) activity, in words: 30, 90 and 120 minutes of exposure to DPPH
Summary of the method: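 DPPH (250 µL of 0.91 mmol/L in methanol) was combined with 20–80 µL of a test compound stock and made up to 4 mL with methanol. Samples stood in the dark at room temperature for 30, 90 and 120 min before absorbance was read at 517 nm. Controls were DPPH without compound and ascorbic acid as positive control. Activity = (A0−A1)/A0×100, and IC50 came from scavenging-versus-concentration fits, in triplicate.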

Vibrio fischeri = experiment: Standard Microtox liquid-phase assay; type: cell-based, Vibrio fischeri (strain NRRL B-11177); conditions: for EC50, luminescence inhibition: 30 min of exposure, 15 °C, Passino's classification; for Ecotoxicity rank among the cholinium-based salts: EC50 in mmol.L^-1, Figure 2
Summary of the method: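 Vibrio fischeri NRRL B-11177 was tested by the standard 81.9% liquid-phase protocol at 15 °C. Aqueous dilutions (0–81.9 wt% of stock) were used, with stock concentration corrected for water content by Karl Fischer titration. Luminescence was read after 5, 15 and 30 min and compared with a blank. EC50 and 95% confidence intervals were fitted to a logistic equation by non-linear least squares.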

[6] = cited from earlier work
[7] = Homo sapiens, 24 h, read-out: EC50, 50% decrease in cell viability
[8] = Raw 264.7, 24 hours of exposure
[9] = read-out: EC50, 50% decrease in cell viability, 24 hours of exposure

Temperature of decomposition (Td) [2]: 262.5 ºC
solubility at 72 h [3]: 71.3 ± 2.7 mM (≈ 12100 µg/mL)
Compound: O=C(O)c1cc(O)c(O)c(O)c1 [gallic acid, 3,4,5-trihydroxybenzoic acid, reference compound]
Effect on LPS-induced NO production [1]: neither [Chol][Gal] nor gallic acid decrease the LPS-induced NO production
EC50 (Raw 264.7 cells; Mus musculus, RAW264.7, 24 h): 591 µM
EC50 (HaCaT cells; [7]): 267 µM

Temperature of decomposition (Td) [2]: 472.6 ºC
Compound: O=c1oc2c(O)c(O)cc3c(=O)oc4c(O)c(O)cc1c4c23 [ellagic acid, reference compound]
Water solubility ± std [4]: 1.26E-02 ± 3.31E-04 ^b mmol.L^-1

Compound: C[N+](C)(C)CCO.O=C([O-])/C=C/c1ccc(O)c(O)c1 [[Chol][Caf], (2-hydroxyethyl) trimethylammonium (E)-3-(3,4-dihydroxyphenyl)acrylate]
Effect on LPS-induced NO production [1]: significantly inhibit the LPS-induced NO increase

DPPH scavenging IC50 [5]: > 1000 mg/L
Temperature of decomposition (Td) [2]: 183.9 ºC
Compound: O=C(O)c1ccccc1O [salicylic acid, reference compound]

Compound: COc1cc(C(=O)[O-])cc(OC)c1O.C[N+](C)(C)CCO [[Chol][Syr], (2-hydroxyethyl) trimethylammonium 4-hydroxy-3,5-dimethoxybenzoate]
Temperature of decomposition (Td) [2]: 178.9 ºC
Water solubility ± std [3]: 2793.71 ± 17.98 mM

Compound: COc1cc(C(=O)[O-])ccc1O.C[N+](C)(C)CCO [[Chol][Van], (2-hydroxyethyl) trimethylammonium 4-hydroxy-3-methoxybenzoate]
DPPH radical scavenging (antioxidant) activity, in words [5]: significantly higher DPPH radical scavenging activity than vanillic acid
Temperature of decomposition (Td) [2]: 186.8 ºC
EC50, luminescence inhibition (Vibrio fischeri): > 1000 mg/L

Compound: C[N+](C)(C)CCO.O=C([O-])c1cc(O)c(O)c(O)c1 [[Chol][Gal], (2-hydroxyethyl) trimethylammonium 3,4,5-trihydroxybenzoate]
Effect on LPS-induced NO production [1]: neither [Chol][Gal] nor gallic acid decrease the LPS-induced NO production
Temperature of decomposition (Td) [2]: 185.3 ºC
EC50, luminescence inhibition (Vibrio fischeri): > 1000 mg/L
Ecotoxicity rank among the cholinium-based salts (Vibrio fischeri): less toxic
Water solubility ± std [3]: 2402.27 ± 6.09 mM

solubility at 72 h [3]: 3.84 ± 0.04 mM (≈ 692 µg/mL)
Compound: O=C(O)/C=C/c1ccc(O)c(O)c1 [caffeic acid, reference compound]
EC50 (Raw 264.7 cells; Mus musculus, RAW264.7, 24 h): 2000 µM
EC50 (HaCaT cells; [7]): 1800 µM

Compound: C[N+](C)(C)CCO.[Cl-] [cholinium chloride, Cholinium chloride]
Decomposition temperature [6]: circa 305 ºC

Compound: O=C(O)c1cc(O)c(O)c(O)c1 [[Chol][Gal], (2-hydroxyethyl) trimethylammonium 3,4,5-trihydroxybenzoate]
EC50 (Raw 264.7 cells; [8]): 836 µM
EC50 (HaCaT cells; [9]): 304 µM

Compound: C[N+](C)(C)CCO.C[N+](C)(C)CCO.O=c1oc2c(O)c([O-])cc3c(=O)oc4c(O)c([O-])cc1c4c23 [[Chol]2[Ell], di((2-hydroxyethyl)trimethylammonium) 3,8-dihydroxy-5,10-dioxo-5,10-dihydrochromeno[5,4,3-cde]chromene-2,7-bis(olate)]
DPPH radical scavenging (antioxidant) activity, in words [5]: highest antioxidant activity
Effect on LPS-induced NO production [1]: significantly inhibit the LPS-induced NO increase
Cell viability at maximum concentration achieved (Raw 264.7 cells; 125 µM, Raw 264.7): not observed a decrease in the cell viability
Temperature of decomposition (Td) [2]: 265 ºC
Temperature of decomposition (Td) ([2]; listed as [Chol]2 [Ell]): 265.0 ºC
Water solubility ± std [3]: 622.97 ± 36.98 mM
Cell viability at maximum concentration achieved (HaCaT cells; 125 µM): not observed a decrease in the cell viability

Compound: O=C(O)/C=C/c1ccc(O)c(O)c1 [[Chol][Caf], (2-hydroxyethyl) trimethylammonium (E)-3-(3,4-dihydroxyphenyl)acrylate]
EC50 (Raw 264.7 cells; [8]): 2340 µM
EC50 (HaCaT cells; [9]): 1790 µM

Compound: COc1cc(C(=O)O)ccc1O [vanillic acid, reference compound]
Temperature of decomposition (Td) [2]: 233.7 ºC

Compound: C[N+](C)(C)CCO.O=C([O-])c1ccccc1O [[Chol][Sal], (2-hydroxyethyl) trimethylammonium 2-hydroxybenzoate, reference compound]
DPPH scavenging IC50 [5]: > 1000 mg/L
Temperature of decomposition (Td) [2]: 226.0 ºC
Ecotoxicity rank among the cholinium-based salts (Vibrio fischeri): most toxic
Water solubility ± std [3]: Completely miscible
